The record followed here is ChEMBL document CHEMBL4715928, “Discovery of Dipeptides as Potent Botulinum Neurotoxin A Light-Chain Inhibitors” (ACS Med Chem Lett, 2021).

The first assay has as its system Clostridium botulinum. Description: Zinc chelating activity mediated inhibition of Clostridium botulinum BoNT/A LC activity at 15 uM using SNAPtide as substrate measured for 10 mins by FRET assay relative to control. Summed up:
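Recombinant BoNT/A light chain at 20 nM, 8 μM SNAPtide FRET substrate, each dipeptide tested at 15 μM. Reactions were run in triplicate, and percent inhibition is the mean of the three.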
The inhibition is how much of the control response was suppressed. A lower inhibition goes with little suppression. Molecule `CC[C@H](C)[C@H](NC(=O)[C@H](Cc1ccccc1)NS(=O)(=O)c1ccc(C2CCCCC2)cc1)C(=O)NO` showed an inhibition of 57%.

Molecule `CC[C@H](C)[C@H](NC(=O)[C@H](Cc1ccccc1)NS(=O)(=O)c1cc(Cl)cc(Cl)c1)C(=O)NO` yielded an inhibition of 100%.

In turn, `CC[C@H](C)[C@H](NC(=O)[C@H](Cc1ccccc1)NS(=O)(=O)c1c(Cl)cccc1Cl)C(=O)NO` gave an inhibition of 83%.

In the case of `CC[C@H](C)[C@H](NS(=O)(=O)c1ccc(-c2ccc(Cl)cc2)cc1)C(=O)N[C@@H](C)C(=O)NO`, the inhibition amounted to 55%.

In turn, `CC[C@H](C)[C@H](NC(=O)[C@H](CC(C)C)NS(=O)(=O)c1ccc(-c2ccc(Cl)cc2)cc1)C(=O)NO` displayed an inhibition of 100%.

For the molecule `CC[C@H](C)[C@H](NC(=O)[C@H](Cc1ccccc1)NS(=O)(=O)c1ccc(Br)cc1)C(=O)NO`, the inhibition was 87%.

On to `CC[C@H](C)[C@H](NS(=O)(=O)c1ccc(-c2ccc(Cl)cc2)cc1)C(=O)N[C@@H](C(=O)NO)[C@@H](C)CC`, for which the inhibition was found to be 57%.

The molecule `CC[C@H](C)[C@H](NC(=O)[C@H](Cc1ccccc1)NS(=O)(=O)c1ccc(-c2ccccc2)cc1)C(=O)NO` returned an inhibition of 77%.

With `CC[C@H](C)[C@H](NC(=O)[C@@H](NS(=O)(=O)c1ccc(-c2ccc(Cl)cc2)cc1)[C@@H](C)CC)C(=O)NO`, the inhibition was found to be 85%.

The molecule `CC[C@H](C)[C@@H](NS(=O)(=O)c1ccc(-c2ccc(Cl)cc2)cc1)C(=O)N[C@@H](Cc1ccccc1)C(=O)NO` showed an inhibition of 62%.

As to `CC[C@H](C)[C@@H](NC(=O)[C@@H](Cc1ccccc1)NS(=O)(=O)c1ccc(-c2ccc(Cl)cc2)cc1)C(=O)NO`, the inhibition amounted to 63%.

As to `CC[C@H](C)[C@H](NS(=O)(=O)c1ccc(-c2ccc(Cl)cc2)cc1)C(=O)NCC(=O)NO`, the inhibition came out at 18%.

On to `CC[C@H](C)[C@H](NC(=O)[C@H](Cc1ccccc1)NS(=O)(=O)c1ccc(-c2ccc(Cl)cc2)cc1)C(=O)NO`, for which the inhibition worked out at 100%.

For the molecule `CC[C@H](C)[C@H](NC(=O)[C@@H](Cc1ccccc1)NS(=O)(=O)c1ccc(-c2ccc(Cl)cc2)cc1)C(=O)NO`, the inhibition is 41%.

`CC[C@H](C)[C@H](NS(=O)(=O)c1ccc(-c2ccc(Cl)cc2)cc1)C(=O)NC(C)(C)C(=O)NO` registered an inhibition of 11%.

For the molecule `CC[C@H](C)[C@H](NS(=O)(=O)c1ccc(-c2ccc(Cl)cc2)cc1)C(=O)N[C@@H](Cc1ccccc1)C(=O)NO`, the inhibition turned out to be 44%.

As to `CC[C@H](C)[C@H](NC(=O)[C@H](Cc1ccccc1)NS(=O)(=O)c1cccc(Cl)c1)C(=O)NO`, the inhibition turned out to be 79%.

`CC[C@H](C)[C@H](NC(=O)[C@H](NS(=O)(=O)c1ccc(-c2ccc(Cl)cc2)cc1)[C@@H](C)CC)C(=O)NO` registered an inhibition of 69%.

For `CC[C@H](C)[C@H](NC(=O)[C@H](Cc1ccccc1)NS(=O)(=O)c1ccc(Cl)cc1)C(=O)NO`, the inhibition worked out at 77%.

As for `CC[C@H](C)[C@H](NC(=O)[C@H](C)NS(=O)(=O)c1ccc(-c2ccc(Cl)cc2)cc1)C(=O)NO`, the inhibition worked out at 31%.

As to `CC[C@H](C)[C@H](NC(=O)[C@H](Cc1ccccc1)NS(=O)(=O)c1ccccc1)C(=O)NO`, the inhibition was found to be 52%.

Molecule `CCOc1ccc(S(=O)(=O)N[C@@H](Cc2ccccc2)C(=O)N[C@H](C(=O)NO)[C@@H](C)CC)cc1OCC` had an inhibition of 22%.

Take `CC[C@H](C)[C@@H](NC(=O)[C@H](NS(=O)(=O)c1ccc(-c2ccc(Cl)cc2)cc1)[C@@H](C)CC)C(=O)NO`: the inhibition was found to be 48%.

Regarding `CC[C@H](C)[C@H](NS(=O)(=O)c1ccc(-c2ccc(Cl)cc2)cc1)C(=O)NCCC(=O)NO`, the inhibition is 62%.

Regarding `CC[C@H](C)[C@H](NC(=O)C(C)(C)NS(=O)(=O)c1ccc(-c2ccc(Cl)cc2)cc1)C(=O)NO`, the inhibition came to 84%.

Take `CC[C@H](C)[C@H](NC(=O)[C@H](Cc1ccccc1)NS(=O)(=O)c1cccc(C(C)(C)C)c1)C(=O)NO`: the inhibition came to 93%.

Test system in the next assay: not listed separately
Description: Zinc chelating activity mediated inhibition of Clostridium botulinum BoNT/A LC activity using SNAPtide as substrate measured for 10 mins by FRET assay. Summed up:
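BoNT/A light chain at 20 nM was incubated with 8 μM SNAPtide substrate across a range of dipeptide concentrations. IC50 values were derived from the concentration series.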
The IC50 is the concentration at which inhibition is half-maximal. Lower therefore signals greater potency in that assay. Molecule `CCC[C@H](NC(=O)[C@@H](NS(=O)(=O)c1cc(Cl)cc(Cl)c1)[C@@H](C)CC)C(=O)NO` had an IC50 of 89 nM. In other words, the double-digit nanomolar range.

Turning to `CC[C@H](C)[C@H](NC(=O)[C@H](Cc1ccccc1)NS(=O)(=O)c1cc(Cl)cc(Cl)c1)C(=O)NO`, 150 nM corresponded to half-maximal inhibition (IC50).

In turn, `CCC[C@H](NC(=O)[C@@H](NS(=O)(=O)c1ccc(-c2ccc(Cl)cc2)cc1)[C@@H](C)CC)C(=O)NO` yielded an IC50 of 1000 nM.

For `CC[C@H](C)[C@H](NC(=O)[C@@H](NS(=O)(=O)c1ccc(-c2ccc(Cl)cc2)cc1)C(C)C)C(=O)NO`, inhibition was half-maximal at 2900 nM (IC50).

The molecule `CC[C@H](C)[C@H](NS(=O)(=O)c1cc(Cl)cc(Cl)c1)C(=O)N[C@@H](CC(C)C)C(=O)NO` came in with an IC50 of 150 nM.

As to `CC[C@H](C)[C@H](NC(=O)[C@@H](NS(=O)(=O)c1cc(Cl)cc(Cl)c1)C(C)C)C(=O)NO`, half-maximal inhibition (IC50) required 69 nM.

With `CC[C@H](C)[C@H](NC(=O)[C@H](Cc1ccccc1)NS(=O)(=O)c1ccc(-c2ccc(Cl)cc2)cc1)C(=O)NO`, the midpoint of inhibition, the IC50, lay at 2400 nM. Compared with the last molecule, the IC50 is about 35-fold higher.

`CC(C)[C@H](NC(=O)[C@H](Cc1ccccc1)NS(=O)(=O)c1cc(Cl)cc(Cl)c1)C(=O)NO` came in with an IC50 of 21 nM.

For the molecule `CCC[C@H](NC(=O)[C@H](Cc1ccccc1)NS(=O)(=O)c1cc(Cl)cc(Cl)c1)C(=O)NO`, the IC50 is 43 nM.
